Results on 24 molecules are retold here after ChEMBL document CHEMBL3352164, “Discovery of N-(2,4-di-tert-butyl-5-hydroxyphenyl)-4-oxo-1,4-dihydroquinoline-3-carboxamide (VX-770, ivacaftor), a potent and orally bioavailable CFTR potentiator” (J Med Chem, 2014).

As usually defined, the EC50 is the concentration at which the effect is half-maximal. Broadly, the AUC(0-inf) is total exposure, with the tail of the curve extrapolated. Low values mean less exposure, high ones more exposure. As usually defined, the half-life is how long it takes for the measured level to halve. By clearance is commonly meant the volume of plasma or blood freed of the substance per unit of time. High values mean efficient removal, low ones inefficient removal. Usually IC50 stands for the point on the concentration scale where inhibition reaches its midpoint. Usually bioavailability stands for the share of a dose that reaches the circulation, judged against a reference dose that is usually intravenous. Low values mean little systemic uptake, high ones much systemic uptake.

The target in series [1] is Cystic fibrosis transmembrane conductance regulator (Homo sapiens, UniProt P13569, F508DEL). As to the kind of experiment: Potentiation of human CFTR F508del mutant expressed in mouse NIH-3T3 cells after 30 mins by fluorescent voltage sensing optical assay. Type of series: cell-based, NIH3T3. Put shortly:
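NIH-3T3 fibroblasts stably expressing human F508del-CFTR were held 16–24 h at 27 °C to correct misfolding. Cells were washed in NaCl/HEPES bath, pH 7.4, then loaded with voltage-sensing dyes plus compound for 30 min at room temperature. Cl−-free bath with forskolin was added once, and membrane potential change was read by fluorescence. EC50 is mean ± SD of at least three determinations.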

A short description of series [2]: AUC (0 to infinity) in Sprague-Dawley rat at 2.49 mg/kg, iv. Type of series: ADME, organism-based. Further details: time infinity, dose 2.49 mg/kg, route intravenous. The note with it: plasma. Put shortly: (§1)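 Male Sprague−Dawley rats, n = 3/group, single iv dose in dimethyl isosorbide/ethanol/PEG400/D5W (10%/15%/35%/40%) at 1 mL/kg. Carotid cannula blood at predose, 5, 15, 30, 45 min and 1, 2, 4, 6, 8, 12, 24, 36, 48 h. Plasma levels by LC/MS/MS (LLOQ 1 ng/mL, linear 1–2500 ng/mL). Noncompartmental analysis of mean profiles using measured doses.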

The nature of series [3]: Half life in Sprague-Dawley rat at 2.49 mg/kg, iv. Type of series: ADME, organism-based. Further details: dose 2.49 mg/kg, route intravenous. Conditions: in vivo. Put shortly:
(§2)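 Animals (n = 3/group; male mouse, Sprague-Dawley rat, beagle dog, cynomolgus monkey) got a single iv dose in dimethyl isosorbide/ethanol/PEG400/D5W (10%/15%/35%/40%) at 1 mL/kg. Heparinized blood was drawn via an indwelling carotid cannula from predose to 48 h. Plasma was assayed by LC/MS/MS (LLOQ 1 ng/mL, linear 1–2500 ng/mL). Parameters came from noncompartmental analysis of mean profiles using measured doses.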

Series [4] is described as follows: Volume of distribution at steady state in Sprague-Dawley rat at 2.49 mg/kg, iv. Further details: dose 2.49 mg/kg, route intravenous. The note with it: in vivo, read-out: Vdss. Type of series: ADME, organism-based. The gist of the method:
as §2

Series [5] can be described thus: Clearance in Sprague-Dawley rat at 2.49 mg/kg, iv. Type of series: ADME, organism-based. Also noted: dose 2.49 mg/kg, route intravenous. The note with it: in vivo. The gist of the method:
as §2

The nature of series [6]: Binding affinity to ligand-gated chloride channel (unknown origin). Also noted: species or system Homo sapiens.
A short description of series [7]: Volume of distribution at steady state in Sprague-Dawley rat at 2.5 mg/kg, iv. Type of series: ADME, organism-based. Also noted: dose 2.5 mg/kg, route intravenous. Conditions: in vivo, read-out: Vdss. Put shortly: as §2
Series [8] in a line: Volume of distribution at steady state in beagle dog at 1 mg/kg, iv. Type of series: ADME, organism-based, Canis lupus familiaris. Also noted: dose 1 mg/kg, route intravenous. The note with it: in vivo, read-out: Vdss. The gist of the method: as §2
The nature of series [9]: Clearance in beagle dog at 1 mg/kg, iv. Type of series: ADME, organism-based, Canis lupus familiaris. Further details: dose 1 mg/kg, route intravenous. The note with it: in vivo. Put shortly: as §2
The nature of series [10]: Half life in Sprague-Dawley rat at 2.5 mg/kg, iv. Type of series: ADME, organism-based. Also noted: dose 2.5 mg/kg, route intravenous. Conditions: in vivo. Put shortly: as §2
Series [11] is described as follows: Oral bioavailability in Sprague-Dawley rat at 2.5 mg/kg. Type of series: ADME, organism-based. Conditions: in vivo. Put shortly:
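Single oral dose, n = 3/group. Heparinized carotid-cannula blood was sampled at predose, 0.25, 0.5, 1, 1.5, 2, 4, 8, 12 and 24 h. Plasma levels were measured by LC/MS/MS (LLOQ 1 ng/mL). AUC and bioavailability were derived by noncompartmental analysis of mean concentration–time profiles against the iv arm.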

The nature of series [12]: Clearance in Sprague-Dawley rat at 2.5 mg/kg, iv. Type of series: ADME, organism-based. Further details: dose 2.5 mg/kg, route intravenous. The note with it: in vivo. Put shortly:
as §2

In series [13] the target is GABA-A receptor; benzodiazepine site (Homo sapiens). As to the kind of experiment: Binding affinity to GABAA receptor (unknown origin).
A short description of series [14]: Half life in beagle dog at 1 mg/kg, iv. Type of series: ADME, organism-based, Canis lupus familiaris. Also noted: dose 1 mg/kg, route intravenous. Conditions: in vivo. The gist of the method: as §2
Series [15] deals with Cystic fibrosis transmembrane conductance regulator (Homo sapiens), P13569 [F508del]. As to the kind of experiment: Potentiation of human CFTR F508del mutant expressed in mouse NIH-3T3 cells at 30 uM after 30 mins by fluorescent voltage sensing optical assay relative to VRT-532. Type of series: cell-based. Conditions: NIH3T3. The gist of the method:
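Same F508del-CFTR NIH-3T3 membrane-potential assay: 27 °C correction for 16–24 h, dye plus compound for 30 min at room temperature, then forskolin in Cl−-free bath. Compounds below 50% activity at 30 μM were not titrated. Their response at 30 μM is given as % of VRT-532.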

Series [16] can be described thus: Half life in Sprague-Dawley rat at 1.57 mg/kg, iv. The note with it: in vivo. Type of series: ADME, organism-based. Also noted: dose 1.57 mg/kg, route intravenous. Put shortly:
as §2

Series [17] can be described thus: Clearance in Sprague-Dawley rat at 1.57 mg/kg, iv. Type of series: ADME, organism-based. Also noted: dose 1.57 mg/kg, route intravenous. Conditions: in vivo. Put shortly:
as §2

Series [18] is described as follows: AUC (0 to infinity) in Sprague-Dawley rat at 1.57 mg/kg, iv. Also noted: time infinity, dose 1.57 mg/kg, route intravenous. Conditions: plasma. Type of series: ADME, organism-based. The gist of the method: as §1
Series [19] can be described thus: Volume of distribution at steady state in Sprague-Dawley rat at 1.57 mg/kg, iv. Type of series: ADME, organism-based. Further details: dose 1.57 mg/kg, route intravenous. The note with it: in vivo, read-out: Vdss. Put shortly: as §2

Chain of Cystic fibrosis transmembrane conductance regulator (P13569 as listed by the source): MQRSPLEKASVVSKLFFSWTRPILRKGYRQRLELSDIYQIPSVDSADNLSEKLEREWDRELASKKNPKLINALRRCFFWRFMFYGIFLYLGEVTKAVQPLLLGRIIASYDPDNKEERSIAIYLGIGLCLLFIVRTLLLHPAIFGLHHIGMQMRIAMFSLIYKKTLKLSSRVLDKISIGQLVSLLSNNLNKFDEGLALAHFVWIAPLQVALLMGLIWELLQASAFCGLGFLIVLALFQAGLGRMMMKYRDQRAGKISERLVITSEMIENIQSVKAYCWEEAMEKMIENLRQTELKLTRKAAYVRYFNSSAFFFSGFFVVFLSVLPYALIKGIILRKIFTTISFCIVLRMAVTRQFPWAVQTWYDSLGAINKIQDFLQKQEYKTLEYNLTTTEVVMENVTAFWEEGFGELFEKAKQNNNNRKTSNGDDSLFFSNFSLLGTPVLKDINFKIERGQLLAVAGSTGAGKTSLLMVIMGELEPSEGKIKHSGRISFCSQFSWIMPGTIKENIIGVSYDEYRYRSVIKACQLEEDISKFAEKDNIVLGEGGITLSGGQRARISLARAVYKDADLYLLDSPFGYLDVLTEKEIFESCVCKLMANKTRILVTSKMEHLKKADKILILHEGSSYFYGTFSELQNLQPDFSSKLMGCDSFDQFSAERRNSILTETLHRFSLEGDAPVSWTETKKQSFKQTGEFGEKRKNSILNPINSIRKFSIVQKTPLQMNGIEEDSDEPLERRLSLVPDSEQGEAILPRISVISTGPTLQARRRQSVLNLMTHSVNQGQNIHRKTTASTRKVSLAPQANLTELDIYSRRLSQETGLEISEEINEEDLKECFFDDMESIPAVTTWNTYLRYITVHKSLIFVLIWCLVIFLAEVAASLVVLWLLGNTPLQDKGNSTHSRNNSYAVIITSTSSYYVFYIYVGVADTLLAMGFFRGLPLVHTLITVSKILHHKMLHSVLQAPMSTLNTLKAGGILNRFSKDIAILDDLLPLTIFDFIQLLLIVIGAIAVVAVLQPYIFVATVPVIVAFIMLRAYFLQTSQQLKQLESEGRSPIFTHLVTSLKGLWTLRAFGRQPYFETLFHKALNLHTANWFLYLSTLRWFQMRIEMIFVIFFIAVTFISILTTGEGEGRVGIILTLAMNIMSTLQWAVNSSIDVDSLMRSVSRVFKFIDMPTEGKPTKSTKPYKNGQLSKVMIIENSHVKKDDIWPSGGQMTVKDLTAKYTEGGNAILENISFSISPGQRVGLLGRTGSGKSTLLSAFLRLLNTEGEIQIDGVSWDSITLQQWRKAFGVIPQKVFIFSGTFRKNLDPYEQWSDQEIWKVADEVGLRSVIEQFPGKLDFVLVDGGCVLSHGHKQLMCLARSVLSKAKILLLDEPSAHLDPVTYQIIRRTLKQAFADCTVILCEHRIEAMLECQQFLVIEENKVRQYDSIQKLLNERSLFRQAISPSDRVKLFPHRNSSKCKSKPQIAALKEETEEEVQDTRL
Chain of Cystic fibrosis transmembrane conductance regulator (Homo sapiens), P13569 [F508del] (P13569 as listed by the source): as above

As to `CCc1ccc(NC(=O)c2c[nH]c3ccccc3c2=O)cc1N`, the EC50 in [1] stood at 1.7 µM.

`CC(C)(C)c1cc2cc[nH]c2cc1NC(=O)c1c[nH]c2ccccc2c1=O` came in with an area under the curve AUC(0-inf) in series [2] of 2640 ng·h/mL. The molecule also had a half-life in [3] of 2.9 h. For the same molecule, in series [4], the Vd is 3.3 L/kg. The molecule also displayed a clearance in series [5] of 15.8 mL/min/kg. The EC50 in [1] worked out at 0.011 µM.

Take `O=C(Nc1ccccc1)c1c[nH]c2ccccc2c1=O`: the EC50 in [1] is 1.3 µM.

For the molecule `CCCc1ccc(NC(=O)c2c[nH]c3ccccc3c2=O)cc1N`, the EC50 in series [1] stood at 0.4 µM.

In the case of `CCc1cc2cc[nH]c2cc1NC(=O)c1c[nH]c2ccccc2c1=O`, the EC50 in series [1] came to 0.02 µM.

On to `CC(C)(C)c1ccc(NC(=O)c2c[nH]c3ccccc3c2=O)cc1`, for which, in series [1], the EC50 came to 0.1 µM.

For `O=C(Nc1ccc2c(c1)NCC2)c1c[nH]c2ccccc2c1=O`, the EC50 in [1] turned out to be 0.4 µM.

Consider `O=C(Nc1ccc2cc[nH]c2c1)c1c[nH]c2ccccc2c1=O`, for which the IC50 in series [6] and in series [13] was 0.1 µM throughout. Further, the Vd in series [7] was 2.4 L/kg; in series [8], 1.6 L/kg. For the same molecule, the clearance in [9] was 17 mL/min/kg; in [12], 28 mL/min/kg. In addition, the half-life in series [10] was 1.3 h; in series [14], 0.9 h. In [11], this molecule registered a bioavailability of 11%. Besides, the EC50 in [1] was 0.1 µM.

For `CC(C)(C)c1ccc(NC(=O)c2c[nH]c3ccccc3c2=O)cc1F`, the EC50 in series [1] came to 0.1 µM.

On to `O=C1Cc2ccc(NC(=O)c3c[nH]c4ccccc4c3=O)cc2N1`, for which, in series [15], the Activity was determined as 21%.

Turning to `O=C(Nc1ccc2cc[nH]c2n1)c1c[nH]c2ccccc2c1=O`, in series [15], the Activity amounted to 13%.

Turning to `Cn1ccc2ccc(NC(=O)c3c[nH]c4ccccc4c3=O)cc21`, the EC50 in series [1] was determined as 6.4 µM.

On to `O=C(c1c[nH]c2ccccc2c1=O)N(Cc1ccccc1)Cc1ccccc1`, for which the EC50 in series [1] came to 2.1 µM.

Take `CCc1ccc(NC(=O)c2c[nH]c3ccccc3c2=O)cc1`: the EC50 in series [1] is 0.8 µM.

Take `O=C(Nc1ccc2nc[nH]c2c1)c1c[nH]c2ccccc2c1=O`: in series [15], the Activity was 12%.

With `O=C(c1cnc2ccccc2c1)N(Cc1ccccc1)Cc1ccccc1`, the EC50 in [1] came out at 16 µM.

For `CC(C)(C)c1ccc(NC(=O)c2c[nH]c3ccccc3c2=O)cc1N`, the EC50 in [1] is 0.1 µM.

Consider `CC(C)c1ccc(NC(=O)c2c[nH]c3ccccc3c2=O)cc1`, for which the EC50 in series [1] turned out to be 0.2 µM.

In the case of `O=C(c1cnc2ccccn2c1=O)N(Cc1ccccc1)Cc1ccccc1`, the Activity in series [15] was found to be 10%.

As to `CCc1cccc(CC)c1NC(=O)c1c[nH]c2ccccc2c1=O`, the EC50 in [1] was 1.5 µM.

As for `O=C(c1ccc2ccccc2c1O)N(Cc1ccccc1)Cc1ccccc1`, the EC50 in [1] is 3.5 µM.

In the case of `CC(C)(C)c1cc(F)c(NC(=O)c2c[nH]c3ccccc3c2=O)cc1O`, in [16], the half-life is 1.1 h. Besides, the clearance in series [17] turned out to be 62.9 mL/min/kg. In series [18], this molecule came in with an AUC(0-inf) of 520 ng·h/mL. The Vd in series [19] turned out to be 2.9 L/kg. Further, in [1], the EC50 is 0.002 µM.

For the molecule `O=C(Oc1ccc2cc[nH]c2c1)c1c[nH]c2ccccc2c1=O`, the Activity in series [15] was determined as 19%.

As to `CC(C)c1ccc(NC(=O)c2c[nH]c3ccccc3c2=O)cc1N`, the EC50 in series [1] came out at 0.3 µM.
